Drawing on PubChem BioAssay, this text covers outcome, potentiation and activation for 30 molecules.

Assay [1] in a line: thallium flux activation in parental CHO cells, counter-screen for KCNQ1 potentiator project (AID 493006).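 For activation: fluorescence ratio of max minus min over baseline after K+ and Tl+ depolarization.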 The note with it: parental CHO-K1 cells, FluxOR thallium flux, at 10 µM; stronger effect = higher value. The procedure, abridged: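 Material: untransfected host CHO-K1 cells with FluxOR thallium dye. Timing: overnight 37 °C plating, 90 min RT dye, 20 min compound. Detection: kinetic FluxOR fluorescence, 10 s baseline, 110 s after stimulus. Read-out basis: max-minus-min fluorescence over baseline, percent of buffer-to-R-L3 span. Replicates: duplicate wells per compound, percent values averaged.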
A general note: The purpose of a counterscreen is to sort out artefacts and off-target activity.

Assay [2] deals with Potassium voltage-gated channel subfamily KQT member 1 (Homo sapiens) (UniProt P51787). Briefly: KCNQ1 potassium channel potentiators, confirmation, FluxOR thallium flux, CHO cells, duplicates (AID 493007;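 active = potentiation averaged over duplicate wells exceeding buffer-only control mean by more than 3 SD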;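 for outcome: cells depolarized by a potassium plus thallium sulfate stimulus after compound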). The note with it: KCNQ1 cell line, FluxOR thallium flux fluorescence, at 10 µM; stronger effect = higher value, % of reference activator effect, buffer zero. The essentials:
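Test system – KCNQ1-expressing CHO cell line · Incubation – FluxOR dye loading 90 min, compound exposure 20 min, room temperature · Detection – FluxOR Tl+ flux fluorescence, 10 s baseline plus 110 s recording · Controls – buffer-only wells as 0% and R-L3 activator as 100%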

Assay [3] has as its target Potassium voltage-gated channel subfamily KQT member 2 (Rattus norvegicus) (UniProt O88943). Briefly: rat KCNQ2 channel potentiation, selectivity assay for KCNQ1 potentiator project, KCNQ2-CHO-K1 cells (AID 493009;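 active = mean duplicate potentiation above the buffer control mean plus 5 SD of buffer wells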;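 note: assay conditions were tuned for KCNQ1 rather than KCNQ2 modulators; signal is max minus min fluorescence divided by baseline after thallium stimulus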). The note with it: FluxOR thallium flux fluorescence, at 10 µM; stronger effect = higher value, scaled: buffer 0, activator control 100.
Assay [4] addresses Potassium voltage-gated channel subfamily KQT member 1 (Homo sapiens) (UniProt P51787). Briefly: KCNQ1 channel current potentiators, confirmation, orthogonal assay for KCNQ1 potentiator project, IonWorks patch clamp, KCNQ1-CHO cells (AID 493184;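 active = current rise at least 3 SD above the untreated control mean in each of two repeat wells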). The note with it: automated patch clamp current, at 10 µM; stronger effect = higher value. The procedure, abridged:
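Read-out: Percent current increase versus pre-compound level | Assay system: CHO cells carrying KCNQ1 | Measured by: Automated perforated-patch electrophysiology | Medium: External bath solution at pH 7.4 | Dosing: One dose, 10 µM final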
(In patch-clamp work, channel activity is measured electrically.)

The structures appear in SMILES notation. Calls of active or inactive are those of the source.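 Rule for the calls, unless noted: active = duplicate-averaged activation above buffer control mean plus 5 SD of those controls; inactive = the rest.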

Sequence of Potassium voltage-gated channel subfamily KQT member 2 (Rattus norvegicus) (O88943 whole entry, looked up): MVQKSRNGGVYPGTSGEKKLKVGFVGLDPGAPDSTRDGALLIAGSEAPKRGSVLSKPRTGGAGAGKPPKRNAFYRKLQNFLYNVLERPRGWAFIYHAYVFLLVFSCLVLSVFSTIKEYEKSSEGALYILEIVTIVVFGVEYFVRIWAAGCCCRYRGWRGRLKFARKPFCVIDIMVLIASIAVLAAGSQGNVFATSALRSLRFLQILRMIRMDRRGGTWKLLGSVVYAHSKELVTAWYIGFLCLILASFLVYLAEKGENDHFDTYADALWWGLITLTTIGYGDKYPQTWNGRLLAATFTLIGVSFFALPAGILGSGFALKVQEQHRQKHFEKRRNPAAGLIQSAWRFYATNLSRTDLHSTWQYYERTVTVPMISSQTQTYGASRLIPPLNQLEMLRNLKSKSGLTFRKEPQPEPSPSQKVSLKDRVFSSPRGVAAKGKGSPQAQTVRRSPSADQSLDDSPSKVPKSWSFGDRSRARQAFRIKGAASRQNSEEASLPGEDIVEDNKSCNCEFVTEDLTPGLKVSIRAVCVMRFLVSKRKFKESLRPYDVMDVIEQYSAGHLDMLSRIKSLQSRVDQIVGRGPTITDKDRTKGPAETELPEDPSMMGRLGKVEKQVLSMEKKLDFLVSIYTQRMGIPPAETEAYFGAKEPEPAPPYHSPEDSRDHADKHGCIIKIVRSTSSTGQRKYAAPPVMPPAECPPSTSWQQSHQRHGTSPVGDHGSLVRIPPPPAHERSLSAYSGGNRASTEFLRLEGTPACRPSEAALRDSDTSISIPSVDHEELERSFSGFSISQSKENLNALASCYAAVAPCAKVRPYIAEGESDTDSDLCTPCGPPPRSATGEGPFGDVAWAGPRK
Sequence of Potassium voltage-gated channel subfamily KQT member 1 (Homo sapiens) (P51787 whole entry, looked up): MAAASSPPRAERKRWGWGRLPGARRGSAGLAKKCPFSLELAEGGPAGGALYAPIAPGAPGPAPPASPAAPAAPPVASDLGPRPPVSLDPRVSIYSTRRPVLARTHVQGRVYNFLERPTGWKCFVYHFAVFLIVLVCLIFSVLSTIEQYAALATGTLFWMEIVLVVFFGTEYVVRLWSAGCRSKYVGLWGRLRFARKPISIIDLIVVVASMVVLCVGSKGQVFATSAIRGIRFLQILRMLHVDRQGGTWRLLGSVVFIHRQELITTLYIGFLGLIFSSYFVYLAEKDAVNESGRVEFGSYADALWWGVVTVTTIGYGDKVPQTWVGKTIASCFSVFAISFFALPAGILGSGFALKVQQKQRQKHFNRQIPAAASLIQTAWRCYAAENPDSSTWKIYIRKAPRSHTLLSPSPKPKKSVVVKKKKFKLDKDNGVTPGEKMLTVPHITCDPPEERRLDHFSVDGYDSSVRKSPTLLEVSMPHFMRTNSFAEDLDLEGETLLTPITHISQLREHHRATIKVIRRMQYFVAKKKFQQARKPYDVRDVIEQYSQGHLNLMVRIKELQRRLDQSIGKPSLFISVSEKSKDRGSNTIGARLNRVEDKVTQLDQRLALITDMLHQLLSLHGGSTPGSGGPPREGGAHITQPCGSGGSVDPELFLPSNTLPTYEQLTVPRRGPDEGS

As for `CNc1nc(N)c([N+](=O)[O-])c(Nc2cccc(F)c2)n1`, the outcome in assay [1], in assay [2], in assay [3] and in assay [4] was inactive.

Consider `O=C(N/N=C/c1cccnc1)c1ccco1`, for which the result in assay [1], in assay [2], in assay [3] and in assay [4] was inactive.

Take `Cc1ccc(NC(=S)N2CCC(N(C)CC3CCCO3)CC2)cc1` (stereo not given): the outcome in assay [1], in assay [3] and in assay [4] was inactive. Also, the potentiation in assay [2] is 19.5% (active).

In the case of `CCOc1ccccc1NC(=O)C(=O)CC(=O)c1cccc(OC)c1`, the activation in assay [1] was 216% (active). For the same molecule, the potentiation in assay [2] was 87% (active); in assay [3], 280% (active). In addition, the result in assay [4] was inactive.

In the case of `COC(=O)c1ccc(COC(=O)c2ccccc2OC)cc1`, the outcome in assay [1], in assay [2], in assay [3] and in assay [4] was inactive.

In the case of `COc1cccc(C2=NOC(C(=O)NCc3ccccc3)C2)c1` (stereo not given), the result in assay [1], in assay [2], in assay [3] and in assay [4] was inactive.

`C=CCn1sc(=N)c(C#N)c1N`: the activation in assay [1] was 528% (active). In addition, the figures for the potentiation in assay [2] and in assay [3] were 195% (active) and 492% (active), respectively. Also, the outcome in assay [4] was inactive.

`CC1(c2ccccc2)CC(C)(C)N2C(=O)/C(=C3\SC(=S)NC3=O)c3cccc1c32` (stereo not given): in assay [1], the activation was 684% (active). For the same molecule, the potentiation in assay [2] was 292% (active); in assay [3], 520% (active). The result in assay [4] was inactive.

Regarding `O=c1c(-c2ccccc2)[n+]([O-])c2ccccc2n1O`, the outcome in assay [1], in assay [2], in assay [3] and in assay [4] was inactive.

As to `CCc1cc2c(=O)n(CCC(C)C)c(=S)[nH]c2s1`, the activation in assay [1] was 516% (active). Also, the potentiation is 228% (active) in assay [2] and 499% (active) in assay [3]. The result in assay [4] was inactive.

In the case of `O=C(c1ccccc1)N1CCC(CC2CC(c3ccc(Cl)cc3)=NO2)(C(=O)NCC2CCCCC2)CC1` (stereo not given), the outcome in assay [1], in assay [2], in assay [3] and in assay [4] was inactive.

On to `COc1cccc(C(=O)NNC(=O)C(=O)Nc2cccc3ccccc23)c1`, for which, in assay [1], the activation is 218% (active). Further, the potentiation is 51.5% (active) in assay [2] and 228% (active) in assay [3]. The outcome in assay [4] was inactive.

Turning to `C=CCn1c(O)c(N=NC(=S)Nc2ccccc2C)c2cc(S(=O)(=O)N3CCOCC3)ccc21`, in assay [1], the activation is 218% (active). The potentiation in assay [2] was 45% (active); in assay [3], 226% (active). The result in assay [4] was inactive.

Consider `CCN1C(=O)/C(=C/c2ccc(C)s2)NC1=S`, for which the activation in assay [1] was 208% (active). Further, the potentiation in assay [2] is 57.5% (active); in assay [3], 258% (active). Further, the outcome in assay [4] was inactive.

For `COc1ccc(C(=O)NNC(=O)C(=O)NC2CCCCC2)cc1`, the outcome in assay [1] and in assay [4] was inactive. For the same molecule, the potentiation in assay [2] is 22% (active); in assay [3], 168% (active).

Take `O=C(NCc1ccccc1)/C(=C/c1ccccc1)NC(=O)c1ccco1`: the result in assay [1], in assay [2], in assay [3] and in assay [4] was inactive.

Turning to `CCC1(c2ccccc2)NC(=S)N(c2ccc(C)cc2)N1` (stereo not given), the activation in assay [1] is 392% (active). Moreover, the values for the potentiation in assay [2] and in assay [3] were 198% (active) and 522% (active), respectively. Moreover, the outcome in assay [4] was inactive.

Turning to `CCOC(=O)Cc1cc(=O)n2[nH]c(C)c(-c3ccc(Cl)cc3)c2n1`, the result in assay [1], in assay [2], in assay [3] and in assay [4] was inactive.

As to `Cc1cc(N=Cc2cc(Br)ccc2O)no1`, in assay [1], the activation is 144% (active). Besides, the outcome in assay [2], in assay [3] and in assay [4] was inactive.

In the case of `COc1ccccc1CNCc1cccc(Oc2ccccc2)c1`, the result in assay [1], in assay [2], in assay [3] and in assay [4] was inactive.

Regarding `O=C1CCC/C(=N\NC(=O)c2ccc(COc3cccc4cccnc34)cc2)C1`, the outcome in assay [1], in assay [2], in assay [3] and in assay [4] was inactive.

As for `Cc1cc2ccccn2c1C(=S)NC(=O)c1ccccc1`, the activation in assay [1] was 290% (active). Moreover, the potentiation is 102% (active) in assay [2] and 370% (active) in assay [3]. In assay [4], the result was inactive.

With `CCCc1nc(SCC(=O)Nc2cc(Cl)ccc2OC)c2c(=O)n(C)c(=O)n(C)c2n1`, the result in assay [1], in assay [2], in assay [3] and in assay [4] was inactive.

As to `NC(=S)Nc1nc2ccccc2s1`, in assay [1], the activation is 165% (active). Besides, the values for the potentiation in assay [2] and in assay [3] were 54.5% (active) and 186% (active), respectively. Moreover, in assay [4], the result was inactive.

Consider `Cc1ccc(C)c(SCC(=O)NC(=O)Nc2ccc3c(c2)OCCO3)c1`, for which the result in assay [1], in assay [2], in assay [3] and in assay [4] was inactive.

`CCC1CCC2(CC1)NC(CO)(CO)CO2` (stereo not given): the outcome in assay [1], in assay [2], in assay [3] and in assay [4] was inactive.

As to `O=C(NC(=S)N1CCc2ccccc21)c1ccccc1Cl`, in assay [1], the activation was 443% (active). Moreover, the results for the potentiation in assay [2] and in assay [3] were 130% (active) and 416% (active), respectively. In assay [4], the result was inactive.

In the case of `COc1ccc(OCC(=O)N2CCCC2=O)c([N+](=O)[O-])c1`, the result in assay [1], in assay [2], in assay [3] and in assay [4] was inactive.

For the molecule `O=C(CSc1nnnn1-c1ccc(F)cc1)Nc1ccc(N2CCOCC2)c(Cl)c1`, the result in assay [1], in assay [2], in assay [3] and in assay [4] was inactive.

Regarding `NC(=S)n1[nH]c(-c2ccc([N+](=O)[O-])cc2)c(N=Nc2cccc(Cl)c2)c1=O`, in assay [1], the activation is 150% (active). Moreover, the potentiation in assay [2] was 34.5% (active); in assay [3], 179% (active). The result in assay [4] was inactive.
